The term Ki denotes a dissociation constant, usually derived from enzyme kinetics or from competition with a known ligand.

Our source for the Ki values is ChEMBL document CHEMBL1133588 (J Med Chem, 2000).

Format in all cases: tissue-based
Assay [1] deals with T1, Muscarinic acetylcholine receptor M1 (Rattus norvegicus, UniProt P08482).
T1 sequence (P08482 whole entry): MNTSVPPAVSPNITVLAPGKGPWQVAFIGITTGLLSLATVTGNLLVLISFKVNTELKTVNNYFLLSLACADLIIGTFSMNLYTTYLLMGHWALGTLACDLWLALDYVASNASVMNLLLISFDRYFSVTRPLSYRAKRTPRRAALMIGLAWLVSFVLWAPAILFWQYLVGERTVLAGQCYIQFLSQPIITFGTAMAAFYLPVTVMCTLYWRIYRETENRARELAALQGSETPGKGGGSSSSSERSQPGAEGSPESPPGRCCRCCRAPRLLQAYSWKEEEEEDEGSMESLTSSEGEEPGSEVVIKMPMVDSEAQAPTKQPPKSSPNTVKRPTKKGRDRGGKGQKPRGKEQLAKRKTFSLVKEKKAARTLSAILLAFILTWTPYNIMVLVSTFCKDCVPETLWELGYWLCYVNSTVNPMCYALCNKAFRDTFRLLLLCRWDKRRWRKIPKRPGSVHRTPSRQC
As to the kind of experiment: Binding affinity at Muscarinic acetylcholine receptor M1 in Rat brain homogenate by [3H]pirenzepine displacement.

For assay [2], the target named is T1, Muscarinic acetylcholine receptor M1. As to the kind of experiment: Compound is tested for displacement of [3H]pirenzepine at […] in Rat brain homogenate. The essentials:
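Whole rat brain minus cerebellum, homogenised in 10 mM Tris-HCl/320 mM sucrose pH 7.4; 10000g pellet. Binding in 10 mM Tris-HCl with 5 mM MgCl2, […], [3H]pirenzepine 3 nM final, 1 h at 37 °C. Competitor 0.01 nM–100 µM. Filtration through PEI-soaked GF/B filters. At least three experiments in triplicate; Ki from nonlinear curve fitting.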
(Loss of bound radioactivity is the signal in a displacement assay; it reports binding, not function.)

The target in assay [3] is Sodium-dependent dopamine transporter (Rattus norvegicus, UniProt P23977). As to the kind of experiment: Displacement of [3H]WIN-35428 from the dopamine transporter in rat caudate putamen. The essentials:
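Male Sprague-Dawley rat caudate putamen, fresh washed membranes in Krebs-HEPES pH 7.4, 0.5% w/v. Filtration on BSA-soaked GF/B filters. Three experiments in triplicate; Ki from nonlinear least-squares fitting of pooled replicates.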

Sodium-dependent dopamine transporter, sequence (P23977 whole entry): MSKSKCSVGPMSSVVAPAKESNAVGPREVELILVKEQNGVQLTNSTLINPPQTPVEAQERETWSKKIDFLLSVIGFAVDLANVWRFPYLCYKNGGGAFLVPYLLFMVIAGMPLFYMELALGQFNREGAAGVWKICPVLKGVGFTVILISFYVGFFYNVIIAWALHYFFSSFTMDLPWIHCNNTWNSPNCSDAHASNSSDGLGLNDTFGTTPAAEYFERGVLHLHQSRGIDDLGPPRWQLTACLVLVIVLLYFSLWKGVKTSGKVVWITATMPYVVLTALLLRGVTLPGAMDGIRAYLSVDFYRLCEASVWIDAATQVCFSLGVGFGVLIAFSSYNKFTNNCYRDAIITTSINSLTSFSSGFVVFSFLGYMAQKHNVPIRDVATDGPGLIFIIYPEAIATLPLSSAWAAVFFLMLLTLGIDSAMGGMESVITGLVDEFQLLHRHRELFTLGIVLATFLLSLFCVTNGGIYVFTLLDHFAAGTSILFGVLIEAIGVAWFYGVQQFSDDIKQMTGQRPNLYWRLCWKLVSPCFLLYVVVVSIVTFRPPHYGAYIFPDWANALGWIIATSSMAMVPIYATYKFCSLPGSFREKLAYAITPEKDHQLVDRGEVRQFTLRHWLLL

On to `CCCCN1C2CCC1CC(OC(c1ccc(F)cc1)c1ccc(F)cc1)C2` (stereo not given), for which the Ki in assay [1] was found to be 399 nM.
With `Fc1ccc(CCCN2C3CCC2CC(OC(c2ccc(F)cc2)c2ccc(F)cc2)C3)cc1` (stereo not given), the affinity in assay [2] corresponds to a Ki of 686 nM.
On the same count and under the same terms, with `Fc1ccc(CN2C3CCC2CC(OC(c2ccc(F)cc2)c2ccc(F)cc2)C3)cc1` (stereo not given) the figure was 1540 nM.
For `Fc1ccc(C(OC2CC3CCC(C2)N3)c2ccc(F)cc2)cc1` (stereo not given), in assay [1], affinity was put at a Ki of 203 nM.
As to `Fc1ccc(C(OC2CC3CCC(C2)N3Cc2cccc3ccccc23)c2ccc(F)cc2)cc1` (stereo not given), the Ki came out at 367 nM in assay [3] and 1790 nM in assay [1].
As for `Fc1ccc(C(OC2CC3CCC(C2)N3CCCc2ccccc2)c2ccc(F)cc2)cc1` (stereo not given), the Ki in assay [2] is 312 nM.
With `Fc1ccc(C(OC2CC3CCC(C2)N3Cc2ccccc2)c2ccc(F)cc2)cc1` (stereo not given), the Ki in assay [2] was determined as 1030 nM.
For `C=CCCN1C2CCC1CC(OC(c1ccc(F)cc1)c1ccc(F)cc1)C2` (stereo not given), the Ki in assay [3] is 31.9 nM; in assay [1] it was 278 nM.
Consider `O=[N+]([O-])c1ccc(-c2ccc(COCCN3C4CCC3CC(OC(c3ccc(F)cc3)c3ccc(F)cc3)C4)cc2)cc1` (stereo not given), for which the Ki in assay [2] amounted to 460 nM.
For the molecule `CC[C@H](CN1C2CCC1CC(OC(c1ccc(F)cc1)c1ccc(F)cc1)C2)c1ccccc1` (stereo not given in full), the results for the Ki in assay [3] and in assay [1] were 228 nM and 2360 nM, respectively.
For `C[C@@H](CN1C2CCC1CC(OC(c1ccc(F)cc1)c1ccc(F)cc1)C2)c1ccccc1` (stereo not given in full), the Ki in assay [3] came to 477 nM; in assay [1], 392 nM.
The like results for `CC[C@@H](CN1C2CCC1CC(OC(c1ccc(F)cc1)c1ccc(F)cc1)C2)c1ccccc1` (stereo not given in full) were, in that order, 400 nM and 1440 nM.
The like results for `C[C@H](CN1C2CCC1CC(OC(c1ccc(F)cc1)c1ccc(F)cc1)C2)c1ccccc1` (stereo not given in full) were, in that order, 301 nM and 1900 nM.
The like results for `Fc1ccc(C(OC2CC3CCC(C2)N3Cc2ccc(Cl)c(Cl)c2)c2ccc(F)cc2)cc1` (stereo not given) were, in that order, 392 nM and 3880 nM.
Turning to `CC(C)[C@H](N)CN1C2CCC1CC(OC(c1ccc(F)cc1)c1ccc(F)cc1)C2` (stereo not given in full), the Ki in assay [3] came to 29.5 nM; in assay [1] it was 4020 nM.
As to `Fc1ccc(C(OC2CC3CCC(C2)N3C/C=C/c2ccccc2)c2ccc(F)cc2)cc1` (stereo not given), the Ki came out at 86.4 nM in assay [3] and 401 nM in assay [2].
In turn, `Nc1ccc(CCCCN2[C@@H]3CC[C@H]2C[C@@H](OC(c2ccc(F)cc2)c2ccc(F)cc2)C3)cc1` came in with a Ki in assay [1] of 134 nM.
Take `O=[N+]([O-])c1ccc(CCCCN2[C@@H]3CC[C@H]2C[C@@H](OC(c2ccc(F)cc2)c2ccc(F)cc2)C3)cc1`: the Ki in assay [1] was 299 nM.
Regarding `NCCN1[C@@H]2CC[C@H]1C[C@@H](OC(c1ccc(F)cc1)c1ccc(F)cc1)C2`, the Ki in assay [3] amounted to 13.9 nM; in assay [1] it was 1250 nM.
Turning to `Fc1ccc(C(O[C@H]2C[C@H]3CC[C@@H](C2)N3CCc2c[nH]c3ccccc23)c2ccc(F)cc2)cc1`, the Ki in assay [3] turned out to be 44.6 nM; in assay [2] it was 3280 nM.
On to `C=CCN1C2CCC1CC(OC(c1ccc(F)cc1)c1ccc(F)cc1)C2` (stereo not given), for which the affinity in assay [1], expressed as Ki, was 177 nM.
With `CC(C)[C@@H](N)CN1C2CCC1CC(OC(c1ccc(F)cc1)c1ccc(F)cc1)C2` (stereo not given in full), the inhibition constant (Ki) amounted to 56.4 nM in assay [3] and 2180 nM in assay [1].
Consider `Fc1ccc(C(OC2CC3CCC(C2)N3CC2CC2)c2ccc(F)cc2)cc1` (stereo not given), for which the Ki in assay [2] is 257 nM.
